S1P4 ag: human S1P4 receptor agonism. O95977. S1P4-expressing cell line, agonist reporter assay. activation, % at 4.98 µM. hit rate 0.35% among 220,000. AID 1509; in the data active means activation above about 11%;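 further: 0% = DMSO vehicle and 100% = reference agonist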
Target sequence (O95977 whole entry, looked up): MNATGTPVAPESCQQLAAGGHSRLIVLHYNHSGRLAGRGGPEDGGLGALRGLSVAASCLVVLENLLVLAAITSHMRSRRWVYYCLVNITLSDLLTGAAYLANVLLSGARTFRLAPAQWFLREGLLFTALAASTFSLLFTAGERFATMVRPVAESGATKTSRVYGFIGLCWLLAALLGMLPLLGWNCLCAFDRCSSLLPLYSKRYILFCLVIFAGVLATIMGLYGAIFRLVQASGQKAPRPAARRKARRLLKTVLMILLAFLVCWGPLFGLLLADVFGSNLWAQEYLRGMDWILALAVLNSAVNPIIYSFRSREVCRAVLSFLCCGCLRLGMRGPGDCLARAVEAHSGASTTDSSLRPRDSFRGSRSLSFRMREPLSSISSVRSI
S1P4 antagonist: blocks the human S1P4 receptor | O95977 | S1P4-expressing cells, antagonist mode, reporter read-out | inhibition, % at 4.98 µM | hit rate 0.26% among 220,000; in the data active means inhibition above about 29%;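 further: 0% = wells stimulated with agonist and 100% = vehicle wells without agonist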
TbHK1 inh: T. brucei hexokinase 1 inhibition. recombinant TbHK1, G6PDH-coupled NADH A340. hit rate 0.11% among 220,000. inhibition, % at 10 µM. AID 1430;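 active means inhibition of 50% or more in the single-dose primary screen; inactive means inhibition below 50%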
S1P3 antagonist: S1P3 (human) receptor antagonism. CHO S1P3 NFAT-BLA reporter, FRET fluorescence, antagonist mode. inhibition, % at 4.98 µM. hit rate 0.27% among 170,000. AID 485. Q99500;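 active means inhibition above the plate cutoff, the mean inhibition of test wells on that plate plus 3 SD, cut at about 28% in these data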;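 further: cells challenged with S1P at its EC80 of 0.8 µM; blue over green emission ratio from cleaved BLA substrate after 4 h stimulation; 0% = S1P-stimulated wells and 100% = unstimulated DMSO-only wells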
Target sequence (Q99500 whole entry, looked up): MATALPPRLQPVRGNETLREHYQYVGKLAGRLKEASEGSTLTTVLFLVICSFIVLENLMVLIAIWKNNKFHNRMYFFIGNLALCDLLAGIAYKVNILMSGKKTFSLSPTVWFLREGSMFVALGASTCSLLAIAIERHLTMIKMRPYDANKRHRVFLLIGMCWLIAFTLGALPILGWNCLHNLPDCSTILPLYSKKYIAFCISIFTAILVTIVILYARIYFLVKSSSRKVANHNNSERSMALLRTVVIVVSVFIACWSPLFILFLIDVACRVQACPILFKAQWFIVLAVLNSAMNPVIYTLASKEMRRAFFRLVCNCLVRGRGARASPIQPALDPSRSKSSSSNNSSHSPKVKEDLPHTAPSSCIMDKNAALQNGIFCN
Dynein transport: dynein cargo transport inhibition; 3617.4 mouse cells, GR-EGFP nuclear translocation imaging; test concentration mostly 20 µM; stimulated with dexamethasone, 1 µM; active compounds read low; z-score, hits read low; hit rate 0.47% among 220,000; AID 1381;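 active means plate z-score of nuclear minus cytoplasmic receptor signal below a set negative limit, without overly bright fluorescence or cell loss, cut at about -3.5 in these data, passing the limit was not always enough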;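 further: z-score of nuclear minus cytoplasmic ring GR-EGFP intensity difference per well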
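Buffer or medium: tet-free, stripped-serum medium; Also added: dexamethasone, 1.0 µM final; Technique: high-content fluorescence imaging after fixation; Times: 48 h induction, 1 h compound, 30 min dex at 37 °C; Read-out: per-cell GR-EGFP intensity, nucleus versus surrounding cytoplasmic ring, well-averaged.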
Biofilm kill mix: mixture kills Candida albicans biofilm cells. AID 1242. C. albicans biofilm persisters + clotrimazole, fluorescence viability; primary screen in compound mixtures of four per well. inhibition, % at 7.6 µM. hit rate 0.02% among 120,000;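 active means inhibition above 30.3% in the primary screen of four-compound pools, then above 30% when the compound was retested; inconclusive means passed the primary limit but could not be retested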;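 further: compounds exposed to preformed 24 h biofilms for 48 h; 0% = untreated biofilm control and 100% = clotrimazole plus chlorhexidine kill blank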
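Probe or stimulus – Clotrimazole 50 µg/mL co-treatment · System – C. albicans biofilms · Schedule – 24 h biofilm formation, then 48 h compound exposure, 37 °C · Evaluation – percent inhibition of biofilm viability · Technique – 2-h Alamar Blue fluorescence, 535/590 nm excitation/emission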
Dynein inh conf: dynein cargo transport inhibition, confirmation; shares compounds with Dynein transport; AID 463116; hit rate 69% among 1,000; 3617.4 GR-EGFP nuclear translocation imaging, dexamethasone-induced; calls only at 20 µM;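 active means inhibition of receptor movement into the nucleus at or above a set limit in both runs, with normal cell brightness and cell count; inconclusive means limit reached in only one run, brightness and count normal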;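 further: dexamethasone at 1 µM final in well for 30 min; nuclear minus cytoplasmic GR-EGFP mean intensity difference in channel 2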
The depositor's hits bear a star; i = inactive; ? = inconclusive; · = no result shown; + = active, no number. This is a sample that favours compounds with a hit; in the whole collection about 1.3% have one here.

SMILES | S1P4 ag | S1P4 antagonist | TbHK1 inh | S1P3 antagonist | Dynein transport | Biofilm kill mix | Dynein inh conf
CCOC(=O)c1c(-c2ccc(C)cc2)csc1NC(=O)/C(C#N)=C/c1ccc(O)c(OC)c1 | 8.9 | -22.2 | 4.1 | -7.2 | -9.98 | 9.4 | i
Cc1ccccc1C(=O)Nc1nnc(CC(=O)N/N=C/c2ccncc2)s1 | 0.2 | -4.6 | -6.2 | 5.9 | -0.495 | 27.0 | ·
COc1cc(/C=C(/C(=O)c2cccs2)c2nc3ccccc3[nH]2)ccc1O | 1.8 | 17.9 | -21.7 | · | -3.96* | · | +
O=C(/C=C/c1cccc([N+](=O)[O-])c1)NC(=S)Nc1cccc(NC(=O)c2ccccc2Cl)c1 | -0.5 | 0.4 | -5.0 | 3.2 | -0.616 | 4.9 | ·
CCOC(=O)C1(CCCc2ccccc2)CCN(C(=O)c2ccoc2)CC1 | -0.1 | 10.4 | -0.1 | 7.5 | -0.476 | 5.7 | ·
O=C(CN(c1cccc(C(F)(F)F)c1)S(=O)(=O)c1ccc(Cl)c([N+](=O)[O-])c1)NCc1ccccc1Cl | 1.1 | -1.6 | 23.7 | 0.0 | -3.69* | 9.7 | i
CC1=CC(=O)C(C(C)C)=CC1=NC(=O)c1ccc(C)cc1 | -0.9 | -1.9 | 4.0 | -9.1 | -4.93* | 6.6 | ?
C=CCNC(=O)NC(=O)COC(=O)/C(C#N)=C/c1ccc(OC)cc1 | 2.5 | -29.8 | -15.9 | -12.4 | 0.378 | 3.5 | ·
COCCNC(=S)NNc1cccc(C(=O)O)c1 | -1.7 | -2.0 | 5.0 | 5.5 | -0.169 | 3.1 | ·
CC1=C(C#N)C(=O)NC(=O)/C1=C\c1ccc(-c2ccc(C)cc2[N+](=O)[O-])o1 | -0.6 | -12.2 | -5.2 | -5.2 | -0.31 | 18.8 | ·
CCOC(=O)C(NC(=O)c1cccc(Cl)c1)(Nc1sc2c(c1C(N)=O)CCC2)C(F)(F)F (stereo not given) | 1.0 | -1.0 | -6.1 | 6.0 | -4.49* | 17.6 | +
Cc1cc2cc(CNC(=O)C(C)Oc3ccccc3)ccc2n1C (stereo not given) | 0.7 | -6.4 | 3.4 | 12.1 | 1.38 | 7.1 | ·
COC(=O)c1ccc(C(=O)OC)c(-n2c(=O)c3ccccc3c3ccccc3c2=O)c1 | 2.4 | -16.9 | -5.9 | 3.0 | -5.06* | 12.6 | +
Cc1cc(C)c2c(=O)n(CC(=O)N3CCC(N4CCCCC4)CC3)sc2n1 | 2.2 | -12.7 | 0.9 | -11.6 | -4.17* | · | i
Cc1ccc(Cn2c(=O)c3ccccc3n3c(CCC(=O)O)nnc23)cc1 | 1.4 | -7.7 | 7.8 | -8.4 | -0.806 | · | ·
COc1cccc(N2C(=O)C(CC(=O)Nc3ccccc3)N(C3CCCCC3)C2=O)c1 (stereo not given) | -0.1 | -13.9 | 27.8 | · | 0.456 | · | ·
COc1ccccc1N1CCN(CCCC(=O)c2ccc(F)cc2)CC1 | -0.2 | -0.1 | 4.9 | -0.7 | 0.366 | · | ·
COC(=O)c1cc(NC(=O)c2cccc(Cl)c2)c(=O)oc1/C=C/Nc1cc(C)cc(C)c1 | -1.0 | -10.6 | 7.7 | 24.8 | -7.47 | 9.3 | +
N#C/C(=C/c1ccc(N2CCCCC2)o1)C(=O)Nc1ccc2ccccc2c1 | 1.8 | 2.8 | -9.2 | -5.0 | -3.98* | 16.6 | +
Cc1nc(N2CCOCC2)nc(Oc2ccccc2)c1[N+](=O)[O-] | 0.2 | -10.9 | -14.1 | 4.9 | -0.133 | 8.7 | ·
CCOc1ccc(/C=C(\C#N)C(=O)c2c(C)[nH]c3ccccc23)cc1OC | 0.0 | -7.8 | -11.9 | -16.3 | -0.729 | 15.7 | ·
Cc1ccc(C(=O)/C=C\C(=O)c2ccc(C)cc2)cc1 | -0.4 | 13.4 | -4.4 | 7.6 | -7.16* | 11.4 | +
CC1=C(C(N)=O)C(c2ccccc2)n2nc(-c3ccncc3)nc2N1 (stereo not given) | 0.4 | -9.5 | -10.6 | -16.4 | -1.07 | · | ·
Nc1ccc(N2CCCCCC2)cc1 | 1.1 | -12.0 | 11.4 | 6.5 | -4.28* | · | ?
CCOc1ccccc1N1C(=O)CC(Sc2n[nH]c(-c3ccccc3)n2)C1=O (stereo not given) | -0.3 | 6.9 | 2.0 | -8.2 | -4.12* | 17.6 | +
SMILES | S1P4 ag | S1P4 antagonist | TbHK1 inh | S1P3 antagonist | Dynein transport | Biofilm kill mix | Dynein inh conf
O=C(CSc1cccc[n+]1[O-])Nc1ccc(C(F)(F)F)cc1[N+](=O)[O-] | 1.1 | -4.0 | -7.1 | -18.6 | 0.977 | 8.4 | ·
O=C(Nc1ccccc1)C1=C(O)CC(c2ccoc2)CC1=Nc1ccccc1 (stereo not given) | 0.6 | -19.9 | 3.9 | 3.6 | -4.18* | · | i
CN(O)/C=C1\C(=O)Nc2ccccc21 | -1.0 | 5.8 | -14.9 | · | -0.585 | · | ·
CS(=O)c1nc(-c2ccc(Br)cc2)cc(-c2ccccc2)c1C#N (stereo not given) | 2.6 | 26.3 | -6.6 | -10.6 | -4.14* | · | +
Cc1ccc(C2=NN(C(=O)CCl)C(c3cccs3)C2)o1 (stereo not given) | -0.2 | -8.0 | -20.5 | -10.8 | -4.1* | 17.9 | +
CC(C)c1ccc(CN2CCN(C(=O)CCl)CC2)cc1 | -1.1 | 4.0 | 5.1 | -8.7 | -5.92* | 12.8 | +
Fc1ccc(CNc2nc(-c3ccco3)cc(C(F)(F)F)n2)cc1 | -0.7 | 2.1 | 3.5 | · | -4.39* | · | i
N/C(=N\OC(=O)c1ccc(Cl)cc1)c1[nH]ncc1Br | -1.5 | -13.4 | -2.5 | 8.0 | -0.372 | 16.8 | ·
Cn1ccnc1SCCNC(=O)CCc1nnc(CCc2ccccc2)o1 | 0.8 | 13.1 | -1.4 | 1.8 | -1.03 | 0.9 | ·
CC(C)N1CCN(Cc2ccoc2)CC1CCO (stereo not given) | -0.8 | -14.8 | 3.4 | 12.4 | 1.68 | 28.2 | ·
CCOC(=O)c1cc(-c2ccc(/C=C3/C(=O)NC(=O)C(C#N)=C3C)o2)ccc1Cl | -0.5 | 5.2 | -15.5 | · | -3.58* | · | +
O=C(NCc1ccc(F)cc1)c1noc2c1CCCC2 | -4.3 | -1.1 | 0.6 | -18.6 | -0.132 | · | ·
COC(=O)c1ccc(-n2c(C)cc(C(=O)CCl)c2C)cc1 | -0.3 | 4.6 | 4.5 | -7.8 | -5.05* | 8.2 | +
CCCCCCC(=O)N(O)C1CC(=O)N(c2ccc(F)cc2)C1=O (stereo not given) | 2.1 | -6.5 | -0.9 | 11.7 | -4.75* | 11.7 | +
O=S(=O)(CC(O)CS(=O)(=O)c1ccc(Cl)cc1)c1ccccc1 (stereo not given) | 2.6 | 1.4 | -7.9 | 5.2 | -0.921 | 16.3 | ·
CCOC(=O)CC(NC(=O)Cn1nnc(-c2ccccc2F)n1)c1ccccc1Cl (stereo not given) | -0.6 | -15.0 | -0.7 | 0.4 | 0.231 | 10.2 | ·
Cc1ccc(N(CCC#N)C(=O)CCl)cc1C | -0.8 | -10.6 | 36.5 | -9.2 | -4.39* | 11.7 | +
CN1CCN(Cc2nc3ccccc3c(=O)n2Cc2nc(-c3ccc([N+](=O)[O-])cc3)cs2)CC1 | 0.9 | 0.0 | -34.9 | -2.6 | -3.67* | 4.3 | i
CCOc1ccc2noc3c2c1C(=O)c1ccccc1-3 | 1.4 | -0.4 | 15.0 | -29.8 | -7.5* | · | +
COC(=O)/C(=C\c1cc(OC)c(OC)c(OC)c1)c1nc2ccccc2[nH]1 | 1.3 | -9.8 | -20.1 | -3.9 | -2.72 | 14.5 | ·
CCOC(=O)c1c(-c2ccc(C)o2)csc1NC(=O)CSc1nncs1 | -1.0 | 13.8 | 1.8 | -7.8 | -3.98* | · | i
Cn1c(=O)c(NCCO)c2c3c(cccc31)C(=O)c1ccccc1-2 | 1.6 | -11.3 | -11.7 | · | -6.95* | · | +

Source: PubChem (several laboratories)
